From PubChem BioAssay
The sample as a whole holds a higher share of hits than the screen did.
Fibroblast inh: blocks proliferation of human lung fibroblasts. 1.1% of 85,000 active. viability, % at 10 µM. LL 47 human lung fibroblast viability, ATP luminescence; stronger effect = lower value. AID 719;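 active means viability at or below 50% in the single dose screen; inactive means viability above 50%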;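 further: compound exposure lasted 72 h before the ATP readout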
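Times – overnight cell rest, 72 h compound treatment at 37 °C · Test system – human lung fibroblast line LL 47, low passage · Amount – 1,150 cells in each well · Controls – cell-only wells, no compound · Doses – 0.1% DMSO in all compound wells · Measured by – CellTiter-Glo luminescence · Buffer or medium – IMEM plus 15% FBS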
H69AR inhibit: growth inhibitors of human H69AR lung tumor cells; H69AR lung tumor viability, ATP luminescence, 72 h; stronger effect = lower value; 6% of 85,000 active; viability, % at 10 µM; AID 598;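 active means viability at or below 40%; inactive means viability above 40%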;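 further: multidrug resistant small cell line overexpressing MRP-1 efflux transporter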
HUVEC prolif 384: inhibitors of human endothelial cell proliferation. HUVEC proliferation, CellTiter-Glo luminescence, 72 h; stronger effect = lower value. viability, % at 10 µM (by protocol). 1.1% of 86,000 active;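 active means viability at or below 30%; inactive means viability above 30%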
HCT116 PTEN-null: growth suppressors of cells with PTEN tumor suppressor deletion; HCT116 PTEN-null viability, CellTiter-Glo, 60 h; stronger effect = lower value; viability, % at 10 µM; 1.2% of 140,000 active;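 active means viability at or below a set limit, 4 SD under the median of all tested compounds, cut at about 3.7% in these data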;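 further: PTEN knockout HCT116 line with beta catenin targeted HCT116 as companion control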
HCT116 bCat-KO: beta-catenin-lacking colon tumor cell growth suppression; HCT116 beta-catenin knockout viability, CellTiter-Glo, 60 h; stronger effect = lower value; viability, % at 10 µM; 1.5% of 140,000 active;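 active means viability at or under a set limit, the compound median less 4 SD, cut at about 6% in these data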
Hits are given with their value; - = inactive; . = not tested or not shown.

SMILES	Fibroblast inh	H69AR inhibit	HUVEC prolif 384	HCT116 PTEN-null	HCT116 bCat-KO
CC(=O)Nc1ccc(N=Nc2ccc(O)cc2)cc1	.	.	.	-	-
CC1=C(C)/C(=N\OS(=O)(=O)c2ccccc2)C=CC1=O	3.5	1.5	3.8	-	-
Cc1nn(C(=O)c2ccco2)c(C)c1CN1C(=O)c2ccccc2C1=O	-	-	-	-	-
Cc1cc(NC(=O)CSc2nc3c(sc4ccccc43)c(=O)n2CCc2ccccc2)n[nH]1	-	-	-	-	-
CCOC(=O)C1=C(CSc2nc(CC)c(C)cc2C#N)OC(N)=C(C#N)C1c1ccccc1 (stereo unspecified)	-	28	-	-	-
Cc1cc(C)c(C(=O)CSC2=NC(N)=C(C#N)C3(CCCCC3)C2C(N)=O)cc1C (stereo unspecified)	-	12	-	-	-
CC1CN(S(=O)(=O)c2cccc(C(=O)OCC(=O)Nc3ccc4c(c3)OCO4)c2)CC(C)O1 (stereo unspecified)	-	1.0	-	-	-
CCNC(=O)n1nccc1C(C)Oc1cccc(C(F)(F)F)c1 (stereo unspecified)	.	.	.	-	-
CCCCCc1c(C)nc(Nc2nc(C)c3cc(OC)ccc3n2)[nH]c1=O	-	-	-	-	-
CCCC1CCc2c(sc(NC(=O)OCC)c2C#N)C1 (stereo unspecified)	-	27.7	-	-	-
COc1ccc(Nc2nnc(SCC(=O)/C=C3/N(C)c4ccccc4C3(C)C)s2)cc1	.	.	.	-	-
COc1cc(OC)cc(-c2n[nH]c(=S)n2-c2cc(OC)ccc2OC)c1	-	24	-	-	-
O=C(CCN1C(=O)COc2ccccc21)NCc1cccs1	-	-	-	-	-
CCc1nnc(NC(=O)CSc2nccn2-c2cccc(C)c2C)s1	-	18.3	-	-	-
N#Cc1c(NC(=O)c2cccnc2)sc2c1CCC2	-	21.2	-	-	-
CCOc1ccc2nc(NC(=O)COC)sc2c1	-	-	-	-	-
CCOc1ccccc1NC(=S)NCC1CCCO1 (stereo unspecified)	.	.	.	-	-
COc1cccc(C(=O)Nc2ccc(N3CCN(Cc4ccccc4)CC3)cc2)c1	-	-	-	-	-
O=C(CSc1nc(-c2ccco2)cc(C(F)(F)F)n1)Nc1ccccc1C(F)(F)F	-	26	-	-	-
Oc1[nH]c2c(Cl)cc(Cl)cc2c1N=NC(=S)NCC1CCCO1 (stereo unspecified)	.	.	.	0.5	1.4
CCN(CC)S(=O)(=O)c1ccc2c(c1)nc(CCC(=O)Nc1cccc(C(F)(F)F)c1)n2CC	-	14	-	-	-
CN(c1ccc(C(=O)N2CCN(Cc3ccc4c(c3)OCO4)CC2)cc1)S(=O)(=O)c1ccccc1	-	-	-	-	-
C=CCn1c(SCc2c(C)noc2C)nc2sc3c(c2c1=O)CCCC3	-	28.0	-	-	-
COc1ccc(Nc2cc(C)nc3nc(C)nn23)c(OC)c1	-	-	-	-	-
COc1cc(/C=C/C(=O)CC(=O)/C=C/c2ccc(O)c(OC)c2)ccc1O	21	4.3	22	-	-
SMILES	Fibroblast inh	H69AR inhibit	HUVEC prolif 384	HCT116 PTEN-null	HCT116 bCat-KO
Cc1ccc(C)c(OCC(=O)NCC(C)C)c1C	.	.	.	-	-
Oc1ccccc1C1Nc2cccc3cccc(c23)N1	-	33.7	-	-	-
CCCCC(O)(CCN1CCOCC1)c1ccc(Cl)cc1 (stereo unspecified)	-	-	-	-	-
CCOc1cc(CNn2cn[nH]c2=S)cc(Cl)c1OCc1ccccc1F	.	.	.	-	-
CCOC(=O)C1=C(CSc2nc3c(cc2C#N)CN(C)CC3)OC(N)=C(C#N)C1c1ccc(Cl)cc1 (stereo unspecified)	-	36	-	-	-
CCOC(=O)NS(=O)(=O)c1ccc(CCNC(=O)c2cc(C)on2)cc1	.	.	.	-	-
CCOC(=O)c1c(N/N=C/c2ccncc2)n[nH]c1C	.	.	.	-	-
Cc1cc(-n2c(SCC(=O)NCc3cccs3)nc3n[nH]c(C)c3c2=N)ccc1Cl	-	24.5	-	.	-
Oc1ccc(Cl)cc1-c1cc(-c2cccc(Br)c2)n[nH]1	-	4.2	-	-	-
CCOC(=O)c1[nH]c2ccc(OC)cc2c1NC(=O)c1nonc1C	-	-	-	-	-
O=C(N/N=C\c1c(O)ccc2ccccc12)c1ccc(S(=O)(=O)N2CCCCC2)cc1	.	.	.	-	-
CC(C)C(=O)Nc1ccc(C(=O)NCc2cccnc2)cc1	-	36	-	-	-
CC(C)C1O/C(=N/C(=O)Nc2ccc(Cl)c(Cl)c2)NC1=O (stereo unspecified)	-	11	-	-	-
